# Screening results from PubChem BioAssay.
# Sampled rows, rich in hits. Any-hit rate of the full collection: about 5.5%.
# Yeast lifespan up = compounds extending yeast replicative lifespan, primary screen, S. cerevisiae, OD615 | S. cerevisiae growth with nicotinamide; deaD strain in restrictive glucose medium | inhibition of the nicotinamide effect, % at 10 µM | hit rate 0.68% among 130,000 | AID 775, 2007;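 active means inhibition above a set limit, placed 3 SD over the median of all compounds, cut at about 26% in these data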;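 further: 0% = nicotinamide-treated wells and 100% = cells grown without nicotinamide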
#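 System: DeaD-strain S. cerevisiae / Buffer or medium: CSMM-D, restrictive glucose (dextrose) synthetic minimal medium / Probe or stimulus: nicotinamide, 1.5 mM, co-present with compound / Compound: one concentration, 10 µM, DMSO 0.25% / Incubation: 48 h compound exposure at 30 °C, humidified / Technique: optical density (absorbance) at 615 nm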
# BB579 growth dn = growth inhibitors of yeast BB579 in restrictive medium, primary screen, yeast lifespan-shortening project, S. cerevisiae; OD615, 48 h; inhibition, % at 10 µM; hit rate 0.51% among 140,000; AID 804, 2007;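 active means inhibition above a set limit, 3 SD over the mean compound inhibition, cut at about 44% in these data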
#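 System: Saccharomyces cerevisiae DeaD strain BB579, replicative lifespan model yeast | Buffer or medium: Restrictive glucose-based CSMM-D medium | Times: 4 h preincubation and 48 h exposure at 30 °C | Detection: OD615 turbidity measurement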
# WT yeast gro inh = growth inhibition of WT strain, primary screen, mitochondrial fusion inhibitor project, WT and mutant strains, chemical genetic; hit rate 2.1% among 190,000; inhibition, % at 10 µM; mitochondrial fusion phenotypic screen; in the data active means inhibition above about 58%; tested in S. cerevisiae
# RAM inhibit = inhibitors of the yeast RAM network, primary screen, dse1pr::URA3 reporter, 5-FOA selection; S. cerevisiae dse1pr::URA3 reporter, 5-FOA growth OD615, 2 d; analog-sensitive cbk1-as2 kinase mutant strain; inhibition, % at 50 µM; hit rate 1.8% among 190,000;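 active means inhibition above a set limit, 3 SD over mean compound inhibition, cut at about 8.4% in these data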;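 further: 0% = DMSO-only wells with no growth and 100% = 10 µM 1-NA-PP1 full growth; inhibition rescues growth on 5-FOA so higher OD means more RAM inhibition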
# Cl transport mod = KCC2 cotransporter modulators, thallium flux, primary screen, cell-based, HEK293 KCC2, FluoZin-2 fluorescence, MLSMR; KCC2 cells, thallium flux FluoZin-2 fluorescence; AID 1456, 2008; Solute carrier family 12 member 5 (Homo sapiens), Q9H2X9; B-score of Tl+ flux slope (higher = more flux/activation; lower = inhibition) at 10 µM; hit rate 2.2% among 190,000;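 active means thallium flux slope and its plate-corrected score both differing from the plate sample mean at a set confidence after two filtering rounds, in either direction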;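 further: slope of fluorescence scaled to starting intensity during 10 to 20 s after thallium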
# Target sequence (Q9H2X9 whole entry, looked up): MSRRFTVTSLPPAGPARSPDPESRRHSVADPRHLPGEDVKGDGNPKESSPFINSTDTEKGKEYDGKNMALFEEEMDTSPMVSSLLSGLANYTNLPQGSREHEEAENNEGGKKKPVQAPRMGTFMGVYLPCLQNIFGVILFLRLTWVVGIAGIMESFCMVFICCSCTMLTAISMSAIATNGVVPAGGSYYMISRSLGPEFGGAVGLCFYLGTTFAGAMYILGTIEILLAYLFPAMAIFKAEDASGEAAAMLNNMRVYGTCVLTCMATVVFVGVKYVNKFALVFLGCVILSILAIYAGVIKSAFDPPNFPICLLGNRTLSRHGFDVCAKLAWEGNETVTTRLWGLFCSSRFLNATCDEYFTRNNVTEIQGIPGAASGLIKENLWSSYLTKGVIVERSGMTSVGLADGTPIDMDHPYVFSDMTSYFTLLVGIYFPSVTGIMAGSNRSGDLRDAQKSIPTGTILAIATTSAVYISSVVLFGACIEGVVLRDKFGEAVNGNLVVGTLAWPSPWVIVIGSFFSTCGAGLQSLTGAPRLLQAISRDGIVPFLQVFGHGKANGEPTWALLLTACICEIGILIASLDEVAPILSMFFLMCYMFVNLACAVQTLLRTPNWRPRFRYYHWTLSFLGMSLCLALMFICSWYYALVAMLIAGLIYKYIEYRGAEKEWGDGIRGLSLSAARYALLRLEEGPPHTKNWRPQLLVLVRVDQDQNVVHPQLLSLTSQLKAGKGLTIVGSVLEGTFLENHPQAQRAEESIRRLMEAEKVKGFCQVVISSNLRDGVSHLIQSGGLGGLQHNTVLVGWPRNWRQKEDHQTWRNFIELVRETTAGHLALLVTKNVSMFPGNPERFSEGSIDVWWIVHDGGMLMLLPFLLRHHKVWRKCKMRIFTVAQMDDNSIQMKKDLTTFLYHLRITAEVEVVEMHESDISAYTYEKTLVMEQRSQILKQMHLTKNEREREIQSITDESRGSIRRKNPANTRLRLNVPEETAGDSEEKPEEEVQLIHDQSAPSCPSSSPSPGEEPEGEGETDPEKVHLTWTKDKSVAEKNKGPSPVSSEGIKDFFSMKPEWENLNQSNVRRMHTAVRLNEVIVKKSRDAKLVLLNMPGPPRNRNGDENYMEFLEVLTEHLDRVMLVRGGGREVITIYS
# * = called active by the depositor; . = no result given.
SMILES,Yeast lifespan up,BB579 growth dn,WT yeast gro inh,RAM inhibit,Cl transport mod
Cc1ccc2nc(N3C(=O)C(O)=C(C(=O)c4ccco4)C3c3cccs3)sc2c1 (configuration not stated),61.5*,-31.0,-10.6,4.7,.
O=C(NCC1CC1)[C@@H]1C[C@H]1[C@@H](NP(=O)(c1ccccc1)c1ccccc1)c1ccccc1,3.2,-22.6,-6.7,2.2,-0.35
COc1cccc(CC(=O)N[C@@H](CCSC)c2nc3ccccc3[nH]2)c1,.,.,-2.3,1.1,-0.864
N#Cc1nc(COc2ccccc2)oc1NCCN1CCOCC1,-5.3,12.1,12.2,0.6,-0.747
O=C(NNC(=O)c1cccc2ccccc12)c1ccc(-c2ccccc2)cc1,2.8,-18.9,6.4,3.2,0.0516
COc1ccccc1NC(=O)CSc1nnc(CCC(=O)Nc2ccccc2F)n1C,.,.,.,.,-0.901
Cc1cc(C)c(OCC(=O)Nc2nnc(-c3ccco3)o2)c(C)c1,.,.,59.1*,4.2,-0.834
S=C(NCCC(c1ccccc1)c1ccccc1)Nc1ccc(Cl)cc1,-23.2,19.1,-11.1,4.8,.
CCOc1cc(/C=C2\C(=O)N(c3cccc(C(F)(F)F)c3)C(=O)c3ccccc32)ccc1O,9.7,-25.4,12.7,3.1,-0.894
O=C(Nc1ccccc1)c1ccccc1NS(=O)(=O)c1ccc(Cl)s1,-1.6,-10.5,53.3,4.7,.
O=C(Cn1cc(C(F)(F)F)ccc1=O)Nc1cccc(S(=O)(=O)N2CCOCC2)c1,-2.6,-3.1,-26.7,2.5,0.264
CCCCOc1ccc(-c2cc(C(=O)NNC(=S)NCC)c3ccccc3n2)cc1,-15.7,41.8,53.3,1.9,3.85
CC(=O)Nc1ccc(NC2=Nc3ccccc3N3C2=Nc2c(c(C)nn2-c2ccccc2)C3c2ccccc2)cc1 (configuration not stated),-7.3,-66.7,-1.4,9.4*,0.161
O=C(c1cnn(-c2ccccc2)c1)c1ccc2ccccc2c1O,-10.1,-10.1,1.8,10.4*,.
Cc1ccc(NC(=O)CN2C(=O)N/C(=C/c3ccc(N4CCOCC4)cc3)C2=O)cc1,8.7,-24.9,10.5,8.8*,0.347
Cc1cc(C)n2nc(/C(C#N)=C/c3ccccn3)c(C#N)c2n1,.,.,4.0,0.4,0.372
CSc1nc2cc(Oc3cccc(Cl)c3Cl)c(Cl)cc2[nH]1,.,.,85.5*,.,1.51
CC(C)(C)C1=NN(C(=O)c2ccccc2)C(O)(C(C)(C)C)C1 (configuration not stated),-2.2,-16.3,7.7,10.2*,0.00642
CCOC(=O)c1ccc(N/C=C/C(=O)c2ccc(OC)c(OC)c2)cc1,-17.2,-42.2,13.7,3.9,-0.343
Cc1cc(=S)[nH]c(=S)[nH]1,.,.,.,.,1.31
O=C1/C(=N/n2cnnc2)c2ccccc2N1Cc1ccccc1,38.9*,-42.2,4.0,3.1,0.609
CC(=O)c1ccccc1NC(=O)Cn1c(=O)cnc2ccccc21,-0.8,-29.2,-25.3,0.6,0.151
CN1C/C(=C/c2ccsc2)C(=O)/C(=C/c2ccsc2)C1,1.3,-3.1,4.3,1.4,-0.0716
Cc1csc(SCc2ccc(C(=O)O)cc2)n1,6.6,-37.1,11.9,0.2,1.15
CC1CCCN(c2nc3ccccc3nc2C(C#N)C(=O)OC2CCCCC2)C1 (configuration not stated),64.3*,-25.8,45.8,1.9,-0.00139
SMILES,Yeast lifespan up,BB579 growth dn,WT yeast gro inh,RAM inhibit,Cl transport mod
O=C(C[n+]1ccc(/C=N/O)cc1)N1CCCCC1,.,.,.,.,0.677
c1ccc(C2=Nn3c(nnc3-c3cc(-c4ccccc4)n[nH]3)SC2)cc1,-4.5,-3.9,-0.8,8.6*,0.139
CCc1cc[n+](-c2nc3ccccc3nc2[N-]S(=O)(=O)c2ccc(Br)s2)cc1,7.1,-9.5,-8.5,0.5,-0.878
O=C(NCc1ccc(F)cc1)c1nc(-c2cccs2)no1,.,.,29.3,8.5*,-0.525
Cn1cccc1/C=N/n1c(-c2ccc(C(C)(C)C)cc2)n[nH]c1=S,-9.6,-4.0,-2.0,-0.4,12.7*
O=C(COc1cccc(Cl)c1)Nc1cc(S(=O)(=O)N2CCOCC2)ccc1N1CCOCC1,.,.,.,.,-0.953
CC(C)c1nc2sc3c(=S)nc[nH]c3c2c2c1CCC2,.,.,.,.,159*
